Many of the other results were omitted from the sample, so hits are more common in it than they were.
INS promoter act – TRM-6 insulin promoter activation; TRM-6 cells (human fetal islet line), insulin promoter eGFP reporter, imaging; plate-scaled: unstimulated 0, stimulated control 100; activation, % at 2 µM; 130,000 tested, 0.81% active; AID 1296;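 active means activation at 2 µM above a set limit, confirmed on inspection of the cell images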;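 further: share of cells whose green reporter signal exceeds an intensity cutoff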
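Material: TRM-6 insulin promoter–eGFP reporter cells. Buffer or medium: Low-glucose (5.5 mM) medium with tamoxifen. Probe or stimulus: tamoxifen at 0.75 µM added at seeding for reporter induction. Times: tamoxifen pre-incubation 15 h overnight, then compound exposure 48 h at 37 °C. Detection: high-content imaging of fixed cells with Hoechst nuclear stain.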
A number is an active result.

`CN(C)S(=O)(=O)c1cc(NC(=O)[C@H](Cc2ccccc2)N2C(=O)c3ccccc3C2=O)ccc1Cl` gave INS promoter act 414.
`CSc1nsc(SCC(=O)N2CCCCC2)n1` gave INS promoter act inactive.
Cc1ccc(N(C(=O)Cn2nnc(-c3ccccc3)n2)C(C(=O)NC2CCCCC2)c2ccccn2)cc1C (configuration not stated) was read as INS promoter act 344.
Screening Cc1cc(C(=O)CSc2ccc3c(c2)OCCO3)c(C)n1C1CC1 returned INS promoter act inactive.
`CCS(=O)(=O)CCSC(=N)N` gave INS promoter act inactive.
O=C(OCn1ncc(Cl)c(Cl)c1=O)c1ccc(F)cc1 was read as INS promoter act 242.9.
`CCCCn1nnnc1SCC(=O)Nc1ccc(N(C)C)cc1` gave INS promoter act inactive.
For O=C(CSCc1ccc(Cl)cc1)NCC1CCCO1 (configuration not stated) the results were INS promoter act inactive.
O=C(c1ccc(S(=O)(=O)Cc2ccccc2F)c([N+](=O)[O-])c1)N1CCCC1 was read as INS promoter act inactive.
Cc1ccc(N(CC(=O)NCCSc2ccccn2)S(=O)(=O)c2ccc(F)cc2)cc1 was read as INS promoter act inactive.
For Cc1ccnc(NC(=O)C2CCN(S(=O)(=O)c3cccc4nsnc34)CC2)c1 the results were INS promoter act 125.
`S=C(c1ccc(-c2ccc(Cl)cc2)o1)N1CCCCC1` gave INS promoter act inactive.
`CCS(=O)(=O)N1CCCC(C(=O)NCCc2ccccc2)C1` (configuration not stated) gave INS promoter act inactive.
For COc1cc(OC)c(C(=O)NNC(=S)NC2CCCCC2)cc1OC the results were INS promoter act inactive.
For COc1ccc(S(=O)(=O)Nc2cc3c4c(oc3c3ccccc23)CC(C)(C)CC4=O)cc1 the results were INS promoter act 86.8.
`CN1CC(=O)N(CC(=O)Nc2cccc(S(=O)(=O)N3CCOCC3)c2)C1=O` gave INS promoter act inactive.
For COC(=O)c1ccccc1N1C(=O)C2C(C1=O)[C@H]1C=C[C@@H]2C1 (some centres not stated) the results were INS promoter act inactive.
`CC(C(=O)Nc1ccc2c(c1)OCO2)N(c1ccc(Cl)cc1)S(C)(=O)=O` (configuration not stated) gave INS promoter act inactive.
CCC(C)NS(=O)(=O)c1ccc(OCC(=O)Nc2ccc(F)cc2F)cc1 (configuration not stated) was read as INS promoter act 462.5.
`COc1ccccc1N1CCN(c2ccc(Cl)nn2)CC1` gave INS promoter act inactive.
For Cc1cc(Cl)c(OCCCN2CCCCC2)c(Br)c1 the results were INS promoter act inactive.
CCN(CC)S(=O)(=O)c1ccc(Cl)c(C(=O)OC)c1 was read as INS promoter act inactive.
For OC(CNCC1CCCO1)Cn1c2ccc(Cl)cc2c2cc(Cl)ccc21 (configuration not stated) the results were INS promoter act 89.
CCOC(=O)C1=C(C)NC(=O)NC1c1ccc(-c2ccccc2F)o1 (configuration not stated) was read as INS promoter act inactive.
Screening O=C(c1ccco1)N1CCCN(C(=O)c2ccco2)CC1 returned INS promoter act inactive.
Screening Cc1ccccc1N1CCN(C(=O)CN2C(=O)c3ccccc3C2=O)CC1 returned INS promoter act inactive.
Screening CCCNc1cc(C)c(C#N)c2nc3ccccc3n12 returned INS promoter act inactive.
C=CCn1c(CCNC(=O)c2cccs2)nnc1SCC(=O)Nc1cccc(C(C)=O)c1 was read as INS promoter act inactive.
`Cc1onc(-c2ccccc2)c1C(=O)N1CCCN(C(=O)c2c(-c3ccccc3)noc2C)CC1` gave INS promoter act inactive.
`COc1ccccc1C(C)NC(=O)CCOc1cccc(C)c1` (configuration not stated) gave INS promoter act inactive.
For Cc1ccc(C(=O)N(c2ccccc2)C2CC(C)N(C(=O)c3ccco3)c3ccccc32)cc1 (configuration not stated) the results were INS promoter act inactive.
Screening O=C(NC1CCCCC1)N1CCN(c2ncccn2)CC1 returned INS promoter act inactive.
O=C(CSc1nnc(C2CC2)n1-c1ccccc1)NCCc1ccccc1 was read as INS promoter act inactive.
O=C(CCc1nc(-c2ccccc2)no1)Nc1cc(C(F)(F)F)ccc1Cl was read as INS promoter act inactive.
COc1ccc(S(=O)(=O)Nc2ccccc2C)cc1 was read as INS promoter act inactive.
`COc1ccc(OC)c(NC(=O)CSc2ncnc3c2cnn3-c2ccccc2Cl)c1` gave INS promoter act inactive.
For CC(=O)c1ccc(NC(=O)c2cccs2)cc1 the results were INS promoter act inactive.
Cc1nn(C(=O)CCCn2cc([N+](=O)[O-])cn2)c(C)c1Cl was read as INS promoter act inactive.
For CCOC(=O)c1c(NC(=O)CSc2nnnn2-c2ccc(OC)cc2)sc(C)c1C the results were INS promoter act inactive.
For CCn1c(SCC(=O)Nc2cc(C)on2)nnc1-c1cccs1 the results were INS promoter act inactive.
